In ChEMBL document CHEMBL2163200, “Synthesis, biological evaluation, and structure-activity relationships of novel substituted N-phenyl ureidobenzenesulfonate derivatives blocking cell cycle progression in S-phase and inducing DNA double-strand breaks” (J Med Chem, 2012):
Calls of active or inactive are those of the source. No cut-off for these calls is given here.

How the values were obtained:
Jurkat [1] = assay: Cell cycle arrest in human Jurkat E6-1 cells assessed as accumulation at G2/M phase at 10 uM after 24 hrs by FACS flow cytometry; format: functional
How it was run: (§1)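 Jurkat E6 cells cultured in RPMI 1640 with 10% FBS at 37 °C, 5% CO2. Compounds serially diluted in medium, starting 50% above the M21 IC50. 4.0 × 10^5 cells were exposed for 24 h. Cells were washed with PBS, chicken red blood cells added as internal standard, and fixed in ice-cold EtOH. After 1 h on ice in PBS with 1 μg/mL DAPI, phase distribution was read by flow cytometry. DMSO-treated cells served as control.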

HT-29 = assay: Cytotoxicity against human HT-29 cells after 48 hrs by SRB assay; format: functional, cell-based; conditions: HT-29, 48 h
How it was run: (§2)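 NCI sulforhodamine B protocol. Cells were grown in high-glucose DMEM with 5% FBS and seeded per well at 4 × 10^3 (HT-29), 3.5 × 10^3 (M21) or 3 × 10^3 (MCF-7), then allowed 24 h to attach. Serial dilutions from 200 μM to 780 nM final were applied in DMSO <0.5% for 48 h. Cells were fixed with cold TCA (10% final) and stained with SRB, with absorbance read at 530–568 nm. Growth inhibition was computed against day-0 plates, giving the 50% inhibitory concentration. At least two experiments in triplicate, CV <10%.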

Jurkat [2] = assay: Cell cycle arrest in human Jurkat E6-1 cells assessed as accumulation at G0/G1 phase at 10 uM after 24 hrs by FACS flow cytometry; format: functional; how it was run: as §1
MCF7 = assay: Cytotoxicity against human MCF7 cells after 48 hrs by SRB assay; format: functional, cell-based; conditions: MCF7, 48 h; how it was run: as §2
M21 [3] = assay: Cytotoxicity against human M21 cells after 48 hrs by SRB assay; format: functional, cell-based; conditions: M21, 48 h; how it was run: as §2
Jurkat [4] = assay: Cell cycle arrest in human Jurkat E6-1 cells assessed as accumulation at S phase at 10 uM after 24 hrs by FACS flow cytometry; format: functional
How it was run: (§3)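 Jurkat E6 cells grown in RPMI 1640 with 10% FBS at 37 °C, 5% CO2. Compounds were serially diluted in medium starting 50% above the M21 IC50. 4.0 × 10^5 cells were exposed for 24 h, then washed and spiked with chicken red blood cells as internal standard. Cells were fixed in ice-cold ethanol, stained with 1 μg/mL DAPI on ice for 1 h, and phase distribution was read by flow cytometry. The control was 0.5% DMSO.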

Jurkat [5] = assay: Cell cycle arrest in human Jurkat E6-1 cells assessed as accumulation at G0/G1 phase at 24 uM after 24 hrs by FACS flow cytometry; format: functional; how it was run: as §1
Jurkat [6] = assay: Cell cycle arrest in human Jurkat E6-1 cells assessed as accumulation at G2/M phase at 24 uM after 24 hrs by FACS flow cytometry; format: functional; how it was run: as §3
Jurkat [7] = assay: Cell cycle arrest in human Jurkat E6-1 cells assessed as accumulation at S phase at 24 uM after 24 hrs by FACS flow cytometry; format: functional; how it was run: as §3
Jurkat [8] = assay: Cell cycle arrest in human Jurkat E6-1 cells assessed as accumulation at G2/M phase at 63 uM after 24 hrs by FACS flow cytometry; format: functional; how it was run: as §3
Jurkat [9] = assay: Cell cycle arrest in human Jurkat E6-1 cells assessed as accumulation at S phase at 63 uM after 24 hrs by FACS flow cytometry; format: functional
How it was run: (§4)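 Jurkat E6 T-lymphoblasts in RPMI 1640 with 10% FBS, 37 °C, 5% CO2. […] Chicken red blood cells were added as internal standard. Cells were fixed in ice-cold EtOH and stained with 1 μg/mL DAPI on ice for 1 h before flow cytometry of phase distribution. Vehicle control was 0.5% DMSO.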

Jurkat [10] = assay: Cell cycle arrest in human Jurkat E6-1 cells assessed as accumulation at G0/G1 phase at 63 uM after 24 hrs by FACS flow cytometry; format: functional; how it was run: as §1
Jurkat [11] = assay: Cell cycle arrest in human Jurkat E6-1 cells assessed as accumulation at G0/G1 phase at 1.2 uM after 24 hrs by FACS flow cytometry; format: functional; how it was run: as §1
Jurkat [12] = assay: Cell cycle arrest in human Jurkat E6-1 cells assessed as accumulation at S phase at 1.2 uM after 24 hrs by FACS flow cytometry; format: functional; how it was run: as §3
Jurkat [13] = assay: Cell cycle arrest in human Jurkat E6-1 cells assessed as accumulation at G2/M phase at 1.2 uM after 24 hrs by FACS flow cytometry; format: functional; how it was run: as §1
HT-1080 [14] = assay: Antitumor activity against human HT1080 cells xenografted in chicken chorioallantoic membrane assessed as inhibition of tumor growth at 10 ug per egg, iv administered on day 11 measured on day 17 by CAM assay; format: functional
How it was run: (§5)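 HT-1080 fibrosarcoma cells (3.5 × 105/egg) were applied onto freshly exposed CAM of fertilized chicken eggs. On day 11, drug from a DMSO stock was diluted in Cremophor EL/99% ethanol/PBS (1/1/14 v/v) and 100 μL was injected into a vein under the CAM. Groups of 10–12 eggs were kept to day 17, embryos were euthanized at 4 °C for ≥4 h, and tumor wet weight was recorded.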

M21 [15] = assay: Induction of DNA damage response in human M21 cells assessed as phosphorylation of H2AX into gammaH2AX at IC50 after 24 hrs by DAPI staining-based immunofluorescence assay; format: functional, cell-based
How it was run: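 M21 cells (1 × 10^5) on fibronectin-coated coverslips, grown 24 h, then exposed to agent for 24 h at 37 °C; 0.5% DMSO control. Fixed with 3.7% formaldehyde and permeabilized with 0.1% saponin/3% BSA. Probed with mouse anti-H2AX pS139 antibody for 2 h at room temperature. Nuclei counterstained with DAPI; nuclear γH2AX foci viewed by epifluorescence microscopy.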

[16] = Toxicity in fertilized chicken embryo assessed as mortality rate at 10 ug per egg, iv administered on day 11 measured on day 17 CAM assay; format: organism-based, Gallus gallus; conditions: in vivo, read-out: Activity
How it was run: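 Fertilized chicken eggs grafted on the CAM with HT-1080 cells (3.5 × 105/egg) received a 100 μL intravenous injection under the CAM on day 11. The drug was diluted in Cremophor EL/99% ethanol/PBS (1/1/14 v/v). Groups held 10–12 eggs and were incubated until day 17, when dead embryos and signs of toxicity were counted per group.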

Jurkat [17] = assay: Cell cycle arrest in human Jurkat E6-1 cells assessed as accumulation at G2/M phase at 6.6 uM after 24 hrs by FACS flow cytometry; format: functional; how it was run: as §3
Jurkat [18] = assay: Cell cycle arrest in human Jurkat E6-1 cells assessed as accumulation at S phase at 6.6 uM after 24 hrs by FACS flow cytometry; format: functional; how it was run: as §4
Jurkat [19] = assay: Cell cycle arrest in human Jurkat E6-1 cells assessed as accumulation at G0/G1 phase at 6.6 uM after 24 hrs by FACS flow cytometry; format: functional; how it was run: as §1
Jurkat [20] = assay: Cell cycle arrest in human Jurkat E6-1 cells assessed as accumulation at G2/M phase at 13 uM after 24 hrs by FACS flow cytometry; format: functional; how it was run: as §1
Jurkat [21] = assay: Cell cycle arrest in human Jurkat E6-1 cells assessed as accumulation at G0/G1 phase at 13 uM after 24 hrs by FACS flow cytometry; format: functional; how it was run: as §1
Jurkat [22] = assay: Cell cycle arrest in human Jurkat E6-1 cells assessed as accumulation at S phase at 13 uM after 24 hrs by FACS flow cytometry; format: functional; how it was run: as §3
Jurkat [23] = assay: Cell cycle arrest in human Jurkat E6-1 cells assessed as accumulation at S phase at 9.3 uM after 24 hrs by FACS flow cytometry; format: functional; how it was run: as §4
Jurkat [24] = assay: Cell cycle arrest in human Jurkat E6-1 cells assessed as accumulation at G2/M phase at 9.3 uM after 24 hrs by FACS flow cytometry; format: functional; how it was run: as §3
Jurkat [25] = assay: Cell cycle arrest in human Jurkat E6-1 cells assessed as accumulation at G0/G1 phase at 9.3 uM after 24 hrs by FACS flow cytometry; format: functional; how it was run: as §1
HT-1080 [26] = assay: Antitumor activity against human HT1080 cells xenografted in chicken chorioallantoic membrane assessed as inhibition of tumor growth at 30 ug per egg, iv administered on day 11 measured on day 17 by CAM assay; format: functional; how it was run: as §5

Structure (SMILES): CCCc1ccccc1NS(=O)(=O)c1cccc(NC(=O)NCCCl)c1
- Activity (Jurkat [1]): 19%
- IC50 (HT-29): 15 µM
- Activity (Jurkat [2]): 42%
- IC50 (MCF7): 16 µM
- IC50 (M21 [3]): 17 µM
- Activity (Jurkat [4]): 39%

Structure (SMILES): Cc1ccccc1OS(=O)(=O)c1cccc(NC(=O)NCCCl)c1
- IC50 (HT-29): 33 µM
- Activity (Jurkat [5]): 45%
- Activity (Jurkat [6]): 11%
- IC50 (M21 [3]): 40 µM
- Activity (Jurkat [7]): 44%

Structure (SMILES): Cc1ccccc1NS(=O)(=O)c1cccc(NC(=O)NCCCl)c1
- IC50 (HT-29): 71 µM
- Activity (Jurkat [8]): 14%
- Activity (Jurkat [9]): 45%
- IC50 (MCF7): 86 µM
- IC50 (M21 [3]): 91 µM
- Activity (Jurkat [10]): 41%

Structure (SMILES): Cc1ccccc1OS(=O)(=O)c1ccc(NC(=O)NCCCl)cc1
- IC50 (HT-29): 4.7 µM
- Activity (Jurkat [11]): 22%
- Activity (Jurkat [12]): 71%
- Activity (Jurkat [13]): 7%
- IC50 (MCF7): 4.8 µM
- IC50 (M21 [3]): 2.8 µM
- TGI (HT-1080 [14]): 60%
- Activity (M21 [15]): Active
- mortality at 6 days [16]: 15%

Structure (SMILES): CCCc1ccccc1OS(=O)(=O)c1ccc(NC(=O)NCCCCl)cc1
- Activity (Jurkat [17]): 8%
- Activity (Jurkat [18]): 67%
- IC50 (MCF7): 15 µM
- IC50 (M21 [3]): 13 µM
- Activity (M21 [15]): Active
- Activity (Jurkat [19]): 25%

Structure (SMILES): CCCc1ccccc1OS(=O)(=O)c1cccc(NC(=O)NCCCl)c1
- IC50 (HT-29): 15 µM
- Activity (Jurkat [20]): 17%
- IC50 (M21 [3]): 17 µM
- Activity (Jurkat [21]): 47%
- Activity (Jurkat [22]): 36%

Structure (SMILES): CCc1ccccc1OS(=O)(=O)c1ccc(NC(=O)NCCCl)cc1
- IC50 (HT-29): 17 µM
- Activity (Jurkat [23]): 77%
- Activity (Jurkat [24]): 17%
- Activity (Jurkat [25]): 6%
- IC50 (MCF7): 19 µM
- IC50 (M21 [3]): 13 µM
- Activity (M21 [15]): Active
- TGI (HT-1080 [26]): 49%
